ChEMBL document CHEMBL4028848, “Discovery of N-{4-[5-(4-Fluorophenyl)-3-methyl-2-methylsulfanyl-3H-imidazol-4-yl]-pyridin-2-yl}-acetamide (CBS-3595), a Dual p38α MAPK/PDE-4 Inhibitor with Activity against TNFα-Related Diseases” (J Med Chem, 2017)
Values belong to the compound of their own block, whether it stands above or below them. Calls of active or inactive are those of the source. The calls are words filed in the database; no cut-off is given here.

Columns and labels:
[1] = molecular target: 3',5'-cyclic-AMP phosphodiesterase 4A (Homo sapiens, UniProt P27815); test: Inhibition of human PDE4A4 expressed in sf9 cells
[2] = molecular target: 3',5'-cyclic-AMP phosphodiesterase 4B (Homo sapiens, UniProt Q07343); test: Inhibition of human PDE4B1 expressed in sf9 cells
[3] = Tmax in fasting human at 10 mg, po administered as single dose; assay type: ADME, organism-based; conditions: in vivo
How it was run: (§1)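 Healthy subjects received single oral doses of 10, 20, 30 or 50 mg in a placebo-controlled, single-blind, randomized consecutive-dose study; 10 mg was also given fasting vs fed in a crossover. Plasma drug was sampled pre-dose and from 0.25 to 36 h post-dose. Mean Tmax was taken from individual concentration–time profiles.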

[4] = Tmax in human at 30 mg, po administered as single dose; assay type: ADME, organism-based; conditions: in vivo; how it was run: as §1
[5] = Cmax in human at 50 mg, po administered as single dose; assay type: ADME, organism-based; set-up: dose 50 mg, route oral; conditions: in vivo
Homo sapiens [6] = species on record: Homo sapiens; test: Inhibition of PDE3 in human U937 cells assessed as [3H]cAMP hydrolysis at 10 uM; assay type: cell-based
[7] = AUC (0 to t) in human at 20 mg, po administered as single dose; assay type: ADME, organism-based; conditions: in vivo
How it was run: (§2)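 Placebo-controlled, single-blind, randomized, consecutive-dosing study in healthy subjects given single oral doses, with 10 mg also given fasting and fed in a crossover. Plasma parent and active metabolite were measured predose and from 0.25 to 36 h post dose. PK parameters were derived from individual concentration–time profiles and reported as means.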

[8] = AUC (0 to infinity) in fasting human at 10 mg, po administered as single dose; assay type: ADME, organism-based; set-up: dose 10 mg, time infinity, route oral; conditions: in vivo; how it was run: as §2
[9] = molecular target: Mitogen-activated protein kinase 13 (Homo sapiens) (UniProt O15264); test: Inhibition of p38MAPK delta (unknown origin) at 10 uM relative to control
[10] = Tmax in fed human at 10 mg, po administered as single dose; assay type: ADME, organism-based; conditions: in vivo; how it was run: as §1
[11] = Tmax in human at 10 mg, po administered as single dose; assay type: ADME, organism-based; conditions: in vivo; how it was run: as §1
[12] = Half life in human at 50 mg, po administered as single dose; assay type: ADME, organism-based; conditions: in vivo
How it was run: (§3)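 Oral single-dose PK; plasma concentrations of parent and metabolite measured. Dogs: blood sampled 0.25 to 24 h after dosing. Humans: healthy subjects, placebo-controlled single-blind randomized consecutive dosing, plasma sampled predose and 0.25–36 h post dose. 10 mg also given fasting and fed in crossover. Parameters derived from individual concentration–time profiles.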

[13] = Cmax in human at 20 mg, po administered as single dose; assay type: ADME, organism-based; set-up: dose 20 mg, route oral; conditions: in vivo; how it was run: as §3
[14] = AUC (0 to infinity) in human at 30 mg, po administered as single dose; assay type: ADME, organism-based; set-up: dose 30 mg, time infinity, route oral; conditions: in vivo; how it was run: as §2
[15] = AUC (0 to t) in human at 10 mg, po administered as single dose; assay type: ADME, organism-based; conditions: in vivo; how it was run: as §2
[16] = molecular target: RAF proto-oncogene serine/threonine-protein kinase (Homo sapiens) (UniProt P04049); test: Inhibition of c-RAF (unknown origin) at 10 uM relative to control
[17] = molecular target: 3',5'-cyclic-AMP phosphodiesterase 4C (Homo sapiens, UniProt Q08493); test: Inhibition of human PDE4C1 expressed in sf9 cells
[18] = AUC (0 to t) in human at 30 mg, po administered as single dose; assay type: ADME, organism-based; conditions: in vivo; how it was run: as §2
[19] = Half life in fasting human at 10 mg, po administered as single dose; assay type: ADME, organism-based; conditions: in vivo; how it was run: as §3
[20] = AUC (0 to t) in fed human at 10 mg, po administered as single dose; assay type: ADME, organism-based; conditions: in vivo; how it was run: as §2
Homo sapiens [21] = test: Toxicity in human assessed as effect on CNS at 50 mg, po administered as single dose; assay type: organism-based; conditions: in vivo
How it was run: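 Single oral 50 mg dose given to healthy subjects in a placebo-controlled, single-blind, randomized FIH study. Adverse events, vital signs and physical findings were recorded, including CNS effects.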

[22] = AUC (0 to infinity) in human at 50 mg, po administered as single dose; assay type: ADME, organism-based; set-up: dose 50 mg, time infinity, route oral; conditions: in vivo; how it was run: as §2
[23] = Inhibition of PDE4 in human U937 cells assessed as [3H]cAMP hydrolysis; assay type: cell-based
[24] = Half life in human at 10 mg, po administered as single dose; assay type: ADME, organism-based; conditions: in vivo; how it was run: as §3
[25] = AUC (0 to infinity) in human at 20 mg, po administered as single dose; assay type: ADME, organism-based; set-up: dose 20 mg, time infinity, route oral; conditions: in vivo; how it was run: as §2
[26] = Half life in human at 20 mg, po administered as single dose; assay type: ADME, organism-based; conditions: in vivo; how it was run: as §3
[27] = molecular target: Mitogen-activated protein kinase 9 (Homo sapiens) (UniProt P45984); test: Inhibition of JNK2alpha2 (unknown origin) at 10 uM relative to control
[28] = AUC (0 to infinity) in human at 10 mg, po administered as single dose; assay type: ADME, organism-based; set-up: dose 10 mg, time infinity, route oral; conditions: in vivo; how it was run: as §2
[29] = AUC (0 to t) in human at 50 mg, po administered as single dose; assay type: ADME, organism-based; conditions: in vivo; how it was run: as §2
[30] = AUC (0 to t) in fasting human at 10 mg, po administered as single dose; assay type: ADME, organism-based; conditions: in vivo; how it was run: as §2
[31] = Fraction unbound in human plasma; assay type: ADME, cell-free
How it was run: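 Plasma protein binding measured in human, Sprague–Dawley rat and Cynomolgus monkey plasma at 1, 10 and 30 μM compound. Reported as unbound fraction (%).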

[32] = molecular target: T1, 3',5'-cyclic-AMP phosphodiesterase 4D (Homo sapiens, UniProt Q08499); test: Inhibition of human PDE4D2 expressed in sf9 cells
[33] = Half life in human at 30 mg, po administered as single dose; assay type: ADME, organism-based; conditions: in vivo; how it was run: as §3
[34] = Tmax in human at 20 mg, po administered as single dose; assay type: ADME, organism-based; conditions: in vivo; how it was run: as §1
[35] = Cmax in fasting human at 10 mg, po administered as single dose; assay type: ADME, organism-based; set-up: dose 10 mg, route oral; conditions: in vivo; how it was run: as §2
[36] = Cmax in fed human at 10 mg, po administered as single dose; assay type: ADME, organism-based; set-up: dose 10 mg, route oral; conditions: in vivo; how it was run: as §2
[37] = Half life in fed human at 10 mg, po administered as single dose; assay type: ADME, organism-based; conditions: in vivo; how it was run: as §3
[38] = molecular target: T1, 3',5'-cyclic-AMP phosphodiesterase 4D; test: Inhibition of human PDE4D3 expressed in sf9 cells
[39] = molecular target: Mitogen-activated protein kinase 14 (Homo sapiens, UniProt Q16539); test: Inhibition of P38 MAPKalpha in LPS-stimulated human whole blood assessed as decrease in TNFalpha level
[40] = molecular target: cGMP-specific 3',5'-cyclic phosphodiesterase (Homo sapiens) (UniProt O76074); test: Inhibition of PDE5 in human U937 cells assessed as [3H]cAMP hydrolysis at 10 uM; assay type: cell-based
[41] = AUC (0 to infinity) in fed human at 10 mg, po administered as single dose; assay type: ADME, organism-based; set-up: dose 10 mg, route oral, time infinity; conditions: in vivo; how it was run: as §2
[42] = Cmax in human at 30 mg, po administered as single dose; assay type: ADME, organism-based; set-up: dose 30 mg, route oral; conditions: in vivo; how it was run: as §3
[43] = Cmax in human at 10 mg, po administered as single dose; assay type: ADME, organism-based; set-up: dose 10 mg, route oral; conditions: in vivo; how it was run: as §3
[44] = Tmax in human at 50 mg, po administered as single dose; assay type: ADME, organism-based; conditions: in vivo; how it was run: as §1
[45] = molecular target: Casein kinase I isoform delta (Homo sapiens) (UniProt P48730); test: Inhibition of CK1delta (unknown origin) at 10 uM relative to control
[46] = Tmax in Beagle dog at 40 mg/kg, po by LC-MS/MS analysis; assay type: ADME, organism-based, Canis lupus familiaris; conditions: in vivo

T1 sequence (Q08499 whole entry): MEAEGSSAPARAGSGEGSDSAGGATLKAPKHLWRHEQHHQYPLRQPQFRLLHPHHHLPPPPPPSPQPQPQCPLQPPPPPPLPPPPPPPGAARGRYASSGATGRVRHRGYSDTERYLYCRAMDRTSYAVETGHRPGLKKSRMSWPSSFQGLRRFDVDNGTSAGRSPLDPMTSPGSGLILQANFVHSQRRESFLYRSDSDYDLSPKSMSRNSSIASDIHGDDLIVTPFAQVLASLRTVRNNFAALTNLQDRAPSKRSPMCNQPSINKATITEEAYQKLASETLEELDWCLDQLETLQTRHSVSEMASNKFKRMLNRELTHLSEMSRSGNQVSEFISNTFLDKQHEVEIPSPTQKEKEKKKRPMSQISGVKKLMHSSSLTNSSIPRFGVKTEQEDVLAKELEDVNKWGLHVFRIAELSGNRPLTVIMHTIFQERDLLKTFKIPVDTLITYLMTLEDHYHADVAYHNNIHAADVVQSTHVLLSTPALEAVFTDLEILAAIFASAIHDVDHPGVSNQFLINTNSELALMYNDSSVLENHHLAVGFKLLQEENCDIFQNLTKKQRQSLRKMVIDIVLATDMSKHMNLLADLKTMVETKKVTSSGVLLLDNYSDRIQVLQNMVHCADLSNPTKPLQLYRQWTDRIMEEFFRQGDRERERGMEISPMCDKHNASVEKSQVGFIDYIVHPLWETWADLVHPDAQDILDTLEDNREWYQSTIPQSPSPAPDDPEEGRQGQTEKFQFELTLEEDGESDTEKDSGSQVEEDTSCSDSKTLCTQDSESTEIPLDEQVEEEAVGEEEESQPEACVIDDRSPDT
Sequence of Mitogen-activated protein kinase 9 (Homo sapiens) (P45984 whole entry, looked up): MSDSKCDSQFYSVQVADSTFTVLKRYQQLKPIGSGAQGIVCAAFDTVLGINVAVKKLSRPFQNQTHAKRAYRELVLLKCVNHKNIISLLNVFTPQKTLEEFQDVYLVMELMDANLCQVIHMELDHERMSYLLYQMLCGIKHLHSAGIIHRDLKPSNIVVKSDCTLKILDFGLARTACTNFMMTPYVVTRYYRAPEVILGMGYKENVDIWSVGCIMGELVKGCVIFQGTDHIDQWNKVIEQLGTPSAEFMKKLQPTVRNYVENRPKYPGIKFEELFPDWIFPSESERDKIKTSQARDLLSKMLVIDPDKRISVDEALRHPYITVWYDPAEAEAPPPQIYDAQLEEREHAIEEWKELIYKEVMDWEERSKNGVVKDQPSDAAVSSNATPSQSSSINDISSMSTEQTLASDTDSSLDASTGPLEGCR
Sequence of RAF proto-oncogene serine/threonine-protein kinase (Homo sapiens) (P04049 whole entry): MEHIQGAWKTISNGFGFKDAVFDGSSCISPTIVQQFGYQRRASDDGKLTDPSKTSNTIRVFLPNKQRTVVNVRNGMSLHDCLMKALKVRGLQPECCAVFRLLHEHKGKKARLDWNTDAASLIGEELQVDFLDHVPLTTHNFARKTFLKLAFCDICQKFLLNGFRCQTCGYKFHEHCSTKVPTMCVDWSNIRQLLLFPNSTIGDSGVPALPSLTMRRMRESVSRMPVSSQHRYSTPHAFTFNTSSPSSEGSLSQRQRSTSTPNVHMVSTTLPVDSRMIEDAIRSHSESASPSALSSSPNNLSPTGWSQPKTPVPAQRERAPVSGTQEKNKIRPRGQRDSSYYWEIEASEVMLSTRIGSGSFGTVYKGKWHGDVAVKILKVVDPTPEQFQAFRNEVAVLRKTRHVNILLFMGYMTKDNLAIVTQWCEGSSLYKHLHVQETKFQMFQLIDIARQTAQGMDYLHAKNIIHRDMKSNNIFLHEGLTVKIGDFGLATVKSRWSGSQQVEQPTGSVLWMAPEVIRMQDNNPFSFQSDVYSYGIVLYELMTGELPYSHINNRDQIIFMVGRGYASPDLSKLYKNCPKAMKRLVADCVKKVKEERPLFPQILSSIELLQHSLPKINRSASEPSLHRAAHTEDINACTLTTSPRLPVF
Sequence of Mitogen-activated protein kinase 14 (Q16539 whole entry): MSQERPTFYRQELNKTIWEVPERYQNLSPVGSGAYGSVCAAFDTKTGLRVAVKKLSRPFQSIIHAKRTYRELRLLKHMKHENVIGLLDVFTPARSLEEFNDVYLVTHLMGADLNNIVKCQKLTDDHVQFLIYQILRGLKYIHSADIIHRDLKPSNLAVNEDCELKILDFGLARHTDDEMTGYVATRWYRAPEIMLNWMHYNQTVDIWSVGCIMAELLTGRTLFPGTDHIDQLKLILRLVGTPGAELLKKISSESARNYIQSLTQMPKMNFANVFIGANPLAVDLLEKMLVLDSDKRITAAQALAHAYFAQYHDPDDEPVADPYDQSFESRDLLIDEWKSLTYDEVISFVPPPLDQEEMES
Sequence of 3',5'-cyclic-AMP phosphodiesterase 4A (P27815 whole entry): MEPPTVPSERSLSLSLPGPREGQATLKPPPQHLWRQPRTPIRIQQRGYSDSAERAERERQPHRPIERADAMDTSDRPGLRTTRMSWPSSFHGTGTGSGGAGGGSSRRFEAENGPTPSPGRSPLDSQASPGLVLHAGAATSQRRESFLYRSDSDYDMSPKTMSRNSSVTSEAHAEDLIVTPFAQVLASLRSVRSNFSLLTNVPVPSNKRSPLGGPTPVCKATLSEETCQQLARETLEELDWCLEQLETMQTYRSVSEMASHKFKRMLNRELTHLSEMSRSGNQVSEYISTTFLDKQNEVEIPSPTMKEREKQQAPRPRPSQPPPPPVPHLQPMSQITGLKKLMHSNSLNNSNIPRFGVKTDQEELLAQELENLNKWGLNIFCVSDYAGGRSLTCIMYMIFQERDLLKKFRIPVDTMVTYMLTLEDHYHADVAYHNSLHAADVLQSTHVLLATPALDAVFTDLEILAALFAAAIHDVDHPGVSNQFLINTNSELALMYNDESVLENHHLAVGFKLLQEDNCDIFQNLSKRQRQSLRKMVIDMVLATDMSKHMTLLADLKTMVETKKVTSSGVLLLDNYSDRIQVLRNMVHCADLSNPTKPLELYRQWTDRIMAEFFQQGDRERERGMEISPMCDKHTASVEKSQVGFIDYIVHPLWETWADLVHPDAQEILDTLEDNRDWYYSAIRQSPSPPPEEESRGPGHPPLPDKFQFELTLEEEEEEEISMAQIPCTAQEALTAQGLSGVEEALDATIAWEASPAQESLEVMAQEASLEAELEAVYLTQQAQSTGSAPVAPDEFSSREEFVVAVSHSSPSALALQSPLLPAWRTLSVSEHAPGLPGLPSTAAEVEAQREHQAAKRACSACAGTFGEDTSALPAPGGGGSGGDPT
Sequence of 3',5'-cyclic-AMP phosphodiesterase 4C (Q08493 whole entry): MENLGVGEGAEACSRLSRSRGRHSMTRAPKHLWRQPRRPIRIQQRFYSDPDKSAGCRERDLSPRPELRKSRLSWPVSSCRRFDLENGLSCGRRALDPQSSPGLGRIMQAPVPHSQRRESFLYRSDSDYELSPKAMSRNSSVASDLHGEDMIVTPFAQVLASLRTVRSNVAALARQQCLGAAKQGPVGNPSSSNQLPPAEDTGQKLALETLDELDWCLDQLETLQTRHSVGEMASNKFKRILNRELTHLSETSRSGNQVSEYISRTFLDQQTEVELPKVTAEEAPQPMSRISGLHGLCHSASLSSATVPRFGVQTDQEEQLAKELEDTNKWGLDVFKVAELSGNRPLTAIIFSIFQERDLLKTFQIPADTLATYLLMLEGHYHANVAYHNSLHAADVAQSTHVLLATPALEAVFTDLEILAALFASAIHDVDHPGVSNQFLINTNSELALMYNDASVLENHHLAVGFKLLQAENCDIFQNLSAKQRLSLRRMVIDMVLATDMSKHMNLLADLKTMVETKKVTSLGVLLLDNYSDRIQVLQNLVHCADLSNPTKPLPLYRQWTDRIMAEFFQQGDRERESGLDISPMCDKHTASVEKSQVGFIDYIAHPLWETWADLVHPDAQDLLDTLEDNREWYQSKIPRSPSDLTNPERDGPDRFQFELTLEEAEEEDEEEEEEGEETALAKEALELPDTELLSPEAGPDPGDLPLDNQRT
Sequence of Mitogen-activated protein kinase 13 (Homo sapiens) (O15264 whole entry): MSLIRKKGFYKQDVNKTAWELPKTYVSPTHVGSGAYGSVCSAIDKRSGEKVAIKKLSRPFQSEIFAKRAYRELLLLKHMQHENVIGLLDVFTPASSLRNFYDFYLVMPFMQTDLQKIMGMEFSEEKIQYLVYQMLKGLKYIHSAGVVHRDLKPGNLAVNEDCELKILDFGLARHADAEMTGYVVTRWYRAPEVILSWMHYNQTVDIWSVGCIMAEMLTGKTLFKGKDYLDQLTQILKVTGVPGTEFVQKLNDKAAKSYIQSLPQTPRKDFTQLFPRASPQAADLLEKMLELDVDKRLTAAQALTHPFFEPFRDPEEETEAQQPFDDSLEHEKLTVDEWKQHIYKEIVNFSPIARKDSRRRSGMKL
Sequence of 3',5'-cyclic-AMP phosphodiesterase 4B (Q07343 whole entry): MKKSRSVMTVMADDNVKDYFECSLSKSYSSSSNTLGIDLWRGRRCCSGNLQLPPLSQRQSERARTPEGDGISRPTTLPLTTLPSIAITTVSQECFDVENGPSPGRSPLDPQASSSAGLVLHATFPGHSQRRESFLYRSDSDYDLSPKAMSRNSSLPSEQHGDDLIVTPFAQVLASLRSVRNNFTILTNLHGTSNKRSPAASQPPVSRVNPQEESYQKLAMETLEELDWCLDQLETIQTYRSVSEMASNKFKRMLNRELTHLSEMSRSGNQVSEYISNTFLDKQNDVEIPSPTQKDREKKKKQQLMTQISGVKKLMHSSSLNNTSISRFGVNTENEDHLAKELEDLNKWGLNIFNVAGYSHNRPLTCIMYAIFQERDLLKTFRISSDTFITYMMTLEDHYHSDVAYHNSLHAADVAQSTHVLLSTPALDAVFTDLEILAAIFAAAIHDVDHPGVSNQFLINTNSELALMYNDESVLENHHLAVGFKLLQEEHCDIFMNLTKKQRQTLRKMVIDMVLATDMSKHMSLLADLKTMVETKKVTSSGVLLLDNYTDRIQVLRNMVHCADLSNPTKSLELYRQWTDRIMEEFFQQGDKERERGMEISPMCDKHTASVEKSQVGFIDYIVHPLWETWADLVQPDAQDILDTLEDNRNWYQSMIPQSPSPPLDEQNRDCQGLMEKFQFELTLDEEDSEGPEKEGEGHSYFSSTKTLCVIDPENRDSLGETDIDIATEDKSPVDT

- IC50 [1]: 9900 nM
- IC50 [2]: 3500 nM
- Tmax [3]: 6 h
- Tmax [4]: 6 h
- Cmax [5]: 600 nM
- AUC(0-t) [7]: 6.38 µM·h
- AUC(0-inf) [8]: 3.29 µM·h
- inhibition [9]: inactive
- Tmax [10]: 6.7 h
- Tmax [11]: 4.7 h
- half-life [12]: 9 h
- Cmax [13]: 360 nM
- AUC(0-inf) [14]: 8.55 µM·h
- AUC(0-t) [15]: 2.95 µM·h
- inhibition [16]: inactive
- IC50 [17]: > 10000 nM
- AUC(0-t) [18]: 7.37 µM·h
- half-life [19]: 11.3 h
- AUC(0-t) [20]: 2.6 µM·h
- AUC(0-inf) [22]: 9.4 µM·h
- IC50 [23]: 2000 nM
- half-life [24]: 9.5 h
- AUC(0-inf) [25]: 7.17 µM·h
- half-life [26]: 10.9 h
- inhibition [27]: inactive
- AUC(0-inf) [28]: 3.43 µM·h
- AUC(0-t) [29]: 8.73 µM·h
- AUC(0-t) [30]: 2.82 µM·h
- fraction unbound [31]: 0.5
- IC50 [32]: 2400 nM
- half-life [33]: 11.3 h
- Tmax [34]: 5 h
- Cmax [35]: 150 nM
- Cmax [36]: 140 nM
- half-life [37]: 10.7 h
- IC50 [38]: 700 nM
- IC50 [39]: 710 nM
- inhibition [40]: inactive
- AUC(0-inf) [41]: 3.07 µM·h
- Cmax [42]: 420 nM
- Cmax [43]: 190 nM
- Tmax [44]: 5 h
Compound: Cn1c([S+](C)[O-])nc(-c2ccc(F)cc2)c1-c1ccnc(N)c1 (stereo not given)
- inhibition (Homo sapiens [6]): inactive
- Activity (Homo sapiens [21]): Non-Toxic

Compound: CC(=O)Nc1cc(-c2c(-c3ccc(F)cc3)nc([S+](C)[O-])n2C)ccn1 (stereo not given)
- IC50 [1]: 2900 nM
- IC50 [2]: 1900 nM
- Tmax [3]: 3.3 h
- Tmax [4]: 2.3 h
- Cmax [5]: 590 nM
- inhibition (Homo sapiens [6]): inactive
- AUC(0-t) [7]: 1.99 µM·h
- inhibition [45]: 94%
- AUC(0-inf) [8]: 0.82 µM·h
- inhibition [9]: 35%
- Tmax [10]: 3.7 h
- Tmax [11]: 2.2 h
- half-life [12]: 3.2 h
- Cmax [13]: 310 to 314 nM
- AUC(0-inf) [14]: 3.05 µM·h
- AUC(0-t) [15]: 0.95 µM·h
- Tmax [46]: 1.5 h
- inhibition [16]: 36%
- IC50 [17]: 6400 nM
- AUC(0-t) [18]: 2.65 µM·h
- half-life [19]: 2.8 h
- AUC(0-t) [20]: 0.79 µM·h
- Activity (Homo sapiens [21]): Non-Toxic
- AUC(0-inf) [22]: 3.58 µM·h
- IC50 [23]: 200 to 400 nM
- half-life [24]: 2.7 h
- AUC(0-inf) [25]: 2.24 µM·h
- half-life [26]: 3.3 h
- inhibition [27]: 51%
- AUC(0-inf) [28]: 1.04 µM·h
- AUC(0-t) [29]: 3.4 µM·h
- AUC(0-t) [30]: 0.73 µM·h
- fraction unbound [31]: 0.5
- IC50 [32]: 1100 nM
- half-life [33]: 3.4 h
- Tmax [34]: 2.9 h
- Cmax [35]: 140 nM
- Cmax [36]: 140 nM
- half-life [37]: 2.8 h
- IC50 [38]: 800 nM
- IC50 [39]: 710 nM
- inhibition [40]: inactive
- AUC(0-inf) [41]: 0.88 µM·h
- Cmax [42]: 420 nM
- Cmax [43]: 200 nM
- Tmax [44]: 1.5 h
